Assay results: ChEMBL document CHEMBL1130427, “Phenylimidazolidin-2-one derivatives as selective 5-HT3 receptor antagonists and refinement of the pharmacophore model for 5-HT3 receptor binding” (J Med Chem, 1997)
Calls of active or inactive are those of the source.

Assays:
[1] = biological target: T1, Serotonin 3 (5-HT3) receptor (Rattus norvegicus) (UniProt P35563+Q9JJ16); assay: (§1) Inhibition of the Bezold Jarisch reflex evoked by 30 ug/Kg of 5-HT.; type: functional
How it was run: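 Rats anesthetized with ethylurethane, 1.25 g/kg ip. Bezold–Jarisch reflex evoked by 5-HT 30 μg/kg iv. The rapid, transient fall in heart rate was quantified without and with antagonist.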

[2] = biological target: T1, Serotonin 3 (5-HT3) receptor (Rattus norvegicus); assay: Antagonist activity ([…]) for the Bezold Jarisch reflex evoked by 30 ug/Kg of 5-HT in ethylurethane anesthetized rats (i.v.); type: functional
[3] = biological target: T2, Serotonin 3 (5-HT3) receptor (Rattus norvegicus, UniProt P35563+Q9JJ16); assay: In vitro affinity for 5-hydroxytryptamine 3 (5-HT3) receptor by displacement of [3H]BRL-43694 from rat entorhinal cortex
T2 sequence (P35563 whole entry): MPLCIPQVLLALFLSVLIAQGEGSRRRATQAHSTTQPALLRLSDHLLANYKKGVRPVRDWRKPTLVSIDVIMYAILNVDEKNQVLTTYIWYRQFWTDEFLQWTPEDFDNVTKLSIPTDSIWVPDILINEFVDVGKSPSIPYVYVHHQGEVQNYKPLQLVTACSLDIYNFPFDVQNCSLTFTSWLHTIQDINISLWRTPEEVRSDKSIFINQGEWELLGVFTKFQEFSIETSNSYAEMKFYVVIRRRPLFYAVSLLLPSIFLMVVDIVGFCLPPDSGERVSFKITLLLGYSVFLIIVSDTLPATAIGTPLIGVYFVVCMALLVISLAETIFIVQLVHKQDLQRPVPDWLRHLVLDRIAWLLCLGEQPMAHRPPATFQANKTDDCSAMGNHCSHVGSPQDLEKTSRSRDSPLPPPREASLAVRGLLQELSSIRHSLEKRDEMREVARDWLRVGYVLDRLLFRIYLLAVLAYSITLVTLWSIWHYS
T2 sequence (Q9JJ16 whole entry): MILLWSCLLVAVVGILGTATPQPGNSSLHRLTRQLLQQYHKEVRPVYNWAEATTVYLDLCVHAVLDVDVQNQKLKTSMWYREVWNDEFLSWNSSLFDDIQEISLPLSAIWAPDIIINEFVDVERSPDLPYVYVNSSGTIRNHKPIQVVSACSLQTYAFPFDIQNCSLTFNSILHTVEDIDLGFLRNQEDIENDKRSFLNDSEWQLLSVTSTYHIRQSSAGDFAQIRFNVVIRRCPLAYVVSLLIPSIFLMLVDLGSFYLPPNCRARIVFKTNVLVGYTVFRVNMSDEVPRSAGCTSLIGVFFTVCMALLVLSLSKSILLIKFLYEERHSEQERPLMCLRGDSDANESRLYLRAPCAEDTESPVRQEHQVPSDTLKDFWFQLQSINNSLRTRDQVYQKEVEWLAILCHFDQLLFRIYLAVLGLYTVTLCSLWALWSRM
How it was run: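 Each displacement curve has 10 concentrations in triplicate; Ki averaged from at least three curves (±SEM) using the Ligand program.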

[4] = biological target: T1, Serotonin 3 (5-HT3) receptor (Rattus norvegicus); assay: Inhibition of the Bezold Jarisch reflex evoked by 30 ug/Kg of 5-HT; Weak activity.; type: functional
Rattus norvegicus = assay: Antagonist activity (100 ug/kg) for the Bezold Jarisch reflex evoked by 30(ug/Kg) of 5-HT receptor in ethylurethane anesthetized rats i.v.; type: functional
[5] = biological target: T1, Serotonin 3 (5-HT3) receptor (Rattus norvegicus); assay: as §1; type: functional; remark: listed apart in the source
[6] = biological target: T3, 5-hydroxytryptamine receptor 3A (Rattus norvegicus) (UniProt P35563); assay: Antagonist activity (100 ug/kg) for the Bezold Jarisch reflex evoked by 30 (ug/Kg) of 5-hydroxytryptamine 3 receptor in ethylurethane anesthetized rats i.v.; type: functional
T3 sequence (whole entry): T2 sequence (P35563 whole entry)

Row | ID50 [1] | inhibition [2] | Structure (SMILES) | Ki [3] | ID50 [4] | Inhibition (Rattus norvegicus) | ID50 [5] | inhibition [6]
1 | 0.0039 mg/kg | 95% | Cc1[nH]cnc1CN1CCN(c2ccccc2)C1=O | 3.4 nM | – | – | – | –
2 | – | – | CN1C2CCCC1CC(N1CCN(c3cccc(Cl)c3)C1=O)C2 (stereo in doubt; 37) [listing 1 of 2 here] | 250 nM | – | – | – | –
3 | 0.0286 mg/kg | 88% | CSc1cccc(N2CCN(Cc3nc[nH]c3C)C2=O)c1 | 1.6 nM | – | – | – | –
4 | – | 45% | Cc1[nH]c[n+](C)c1CN1CCN(c2ccccc2)C1=O | 55 nM | Partially active | – | – | –
5 | 0.054 mg/kg | 95% | Cc1[nH]cnc1CN1CCN(c2cccc([N+](=O)[O-])c2)C1=O | – | – | – | – | –
6 | 0.0031 mg/kg | 86% | Cc1cccc(N2CCN(Cc3nc[nH]c3C)C2=O)c1 | 0.93 nM | – | – | – | –
7 | 0.00088 mg/kg | 95% | CN1C2CCCC1CC(NC(=O)c1nn(C)c3ccccc13)C2 (centres undefined) | – | – | – | – | –
8 | – | – | CN1C2CCC1CC(N1CCN(c3cccc(Cl)c3)C1=O)C2 (stereo in doubt; 34) [listing 1 of 2 here] | > 10000 nM | – | – | – | –
9 | 0.0065 mg/kg | 89% | Cc1[nH]cnc1CN1CCN(c2cccc(Br)c2)C1=O | 0.62 nM | – | – | – | –
10 | 0.0176 mg/kg | 84% | Cc1[nH]cnc1CN1CCN(c2cccc(F)c2)C1=O | 3.7 nM | – | – | – | –
11 | 0.001 mg/kg | – | CN1[C@@H]2CC[C@H]1C[C@@H](OC(=O)c1c[nH]c3ccccc13)C2 | – | – | – | – | –
12 | 0.0322 mg/kg | 88% | Cc1[nH]cnc1CN1CCN(c2cccc(C#N)c2)C1=O | 2.7 nM | – | – | – | –
13 | 0.00526 mg/kg | 87% | Cc1[nH]cnc1CN1CCN(c2cccc(Cl)c2)C1=O | 0.5 nM | – | – | – | –
14 | – | 56% | O=C1N(Cc2c[nH]cn2)CCN1c1ccccc1 | 4 nM | Partially active | – | – | –
15 | 0.0034 mg/kg | 86% | Cc1cc(C)cc(N2CCN(Cc3nc[nH]c3C)C2=O)c1 | 0.42 nM | – | – | – | –
16 | – | 5% | Cc1[nH]cnc1CN1CCN(c2ccccc2Cl)C1=O | 290 nM | Partially active | – | – | –
17 | – | – | Cc1nc[nH]c1CN1CCN(c2cccc([N+](=O)[O-])c2)C1=O | 6.6 nM | – | – | – | –
18 | – | 39% | Cc1[nH]cnc1CN1CCN(c2cccc(C(F)(F)F)c2)C1=O | 9.7 nM | Partially active | – | – | –
19 | 0.0022 mg/kg | 93% | Cc1[nH]cnc1CN1CCN(c2cc(Cl)cc(Cl)c2)C1=O | 0.038 nM | – | – | – | –
20 | 0.00225 mg/kg | – | Cc1nccn1CC1CCc2c(c3ccccc3n2C)C1=O (centres undefined) | – | – | – | – | –
21 | – | 38% | CC[n+]1c[nH]c(C)c1CN1CCN(c2ccccc2)C1=O | 67 nM | Partially active | – | – | –
22 | – | – | CN1C2CCCC1CC(N1CCN(c3cccc(Cl)c3)C1=O)C2 (stereo in doubt; 38) [listing 2 of 2 here] | 360 nM | – | – | – | –
23 | 0.0285 mg/kg | 77% | Cc1c(CN2CCN(c3ccccc3)C2=O)ncn1C | 8.5 nM | – | – | – | –
24 | 0.0154 mg/kg | 92% | COc1cccc(N2CCN(Cc3nc[nH]c3C)C2=O)c1 | 3.6 nM | – | – | – | –
25 | – | – | COc1cccc(N2CCN(C3CN4CCC3CC4)C2=O)c1 (centres undefined) | 6 nM | Partially active | 37% | – | –
26 | – | 29% | Cc1[nH]cnc1CN1CCN(c2ccc(Cl)cc2)C1=O | 19 nM | Partially active | – | – | –
27 | – | – | O=C1N(c2cccc(Cl)c2)CCN1C1CN2CCC1CC2 (centres undefined) | 2 nM | – | 60% | 0.0799 mg/kg | –
28 | – | 21% | CCn1cnc(CN2CCN(c3ccccc3)C2=O)c1C | 85 nM | Partially active | – | – | –
29 | – | – | O=C1N(c2ccc(Cl)cc2)CCN1C1CN2CCC1CC2 (centres undefined) | 210 nM | Partially active | – | – | 8%
30 | – | – | CN1C2CCC1CC(N1CCN(c3cccc(Cl)c3)C1=O)C2 (stereo in doubt; 33) [listing 2 of 2 here] | 25 nM | – | – | – | –

Row | Structure (SMILES) | ID50 [1] | inhibition [2] | Ki [3] | ID50 [4] | Inhibition (Rattus norvegicus) | ID50 [5] | inhibition [6]
31 | CN1C2CCCC1CC(N1CCN(c3cccc(Cl)c3)C1=O)C2 (stereo in doubt; 38) [listing 1 of 2 here] | – | 21% | – | Partially active | – | – | –
32 | O=C1N(c2cccc([N+](=O)[O-])c2)CCN1C1CN2CCC1CC2 (centres undefined) | – | 5% | 10 nM | Partially active | – | – | –
33 | CN1C2CCC1CC(N1CCN(c3cccc(Cl)c3)C1=O)C2 (stereo in doubt; 33) [listing 1 of 2 here] | – | 27% | – | Partially active | – | – | –
34 | COc1ccc(Cl)cc1N1CCN(C2CC3CCC(C2)N3C)C1=O (centres undefined) | – | 22% | 400 nM | Partially active | – | – | –
35 | O=C1N(c2cccc(Br)c2)CCN1C1CN2CCC1CC2 (centres undefined) | – | 77.7% | 3 nM | Partially active | – | – | –
36 | CN1C2CCC1CC(N1CCN(c3ccccc3)C1=O)C2 (centres undefined) | – | 56% | 12 nM | Partially active | – | – | –
37 | O=C1N(c2cccc(C(F)(F)F)c2)CCN1C1CN2CCC1CC2 (centres undefined) | – | 14% | 98 nM | Partially active | – | – | –
38 | CN1C2CCC1CC(N1CCN(c3cccc(Cl)c3)C1=O)C2 (stereo in doubt; 34) [listing 2 of 2 here] | – | 0% | – | Partially active | – | – | –
39 | CN1C2CCC1CC(NC(=O)N1CC(C)(C)c3ccccc31)C2 (centres undefined) | 0.00089 mg/kg | 90.5% | 0.26 nM | – | – | – | –
40 | CN1C2CCCC1CC(N1CCN(c3ccccc3)C1=O)C2 (centres undefined) | – | 22% | 190 nM | Partially active | – | – | –
41 | O=C1N(c2cc(Cl)cc(Cl)c2)CCN1C1CN2CCC1CC2 (centres undefined) | 0.0206 mg/kg | 76% | 1 nM | – | – | – | –
42 | CN1C2CCCC1CC(N1CCN(c3cccc(Cl)c3)C1=O)C2 (stereo in doubt; 37) [listing 2 of 2 here] | – | 15% | – | Partially active | – | – | –
43 | COc1ccc(Cl)cc1N1CCN(C2CN3CCC2CC3)C1=O (centres undefined) | – | 11% | 40 nM | Partially active | – | – | –
44 | O=C1N(c2ccccc2)CCN1C1CN2CCC1CC2 (centres undefined) | 0.0671 mg/kg | 71% | 8 nM | – | – | – | –
45 | N#Cc1cccc(N2CCN(C3CN4CCC3CC4)C2=O)c1 (centres undefined) | – | 43% | 30 nM | Partially active | – | – | –
46 | CSc1cccc(N2CCN(C3CN4CCC3CC4)C2=O)c1 (centres undefined) | – | 28% | 6 nM | Partially active | – | – | –
47 | Cc1cccc(N2CCN(C3CN4CCC3CC4)C2=O)c1 (centres undefined) | – | 75% | 4 nM | – | – | 0.0376 mg/kg | –
48 | COc1ccc(Cl)cc1N1CCN(C2CC3CCCC(C2)N3C)C1=O (centres undefined) | – | 5% | > 10000 nM | Partially active | – | – | –
